The record followed here is ChEMBL document CHEMBL1124216, “A novel class of potential central nervous system agents. 3-Phenyl-2-(1-piperazinyl)-5H-1-benzazepines” (1988).

Bounds are passed on as bounds.

What all share (assay type): functional
Assay [1] has as its system Mus musculus. As to the kind of experiment: Antimaximal electroshock seizure (MES) activity in mice after peroral administration of 100 mg/kg of compound; 3/5. The note with it: route oral. (In general: Protection in the maximal electroshock model is a classic sign of anticonvulsant action.)
For assay [2], the system named is Mus musculus. As to the kind of experiment: Antimaximal electroshock seizure activity was determined in mice when administered perorally. The note with it: po.
Assay [3] deals with Mus musculus. The assay is described as follows: Antitremorine activity(TRM) of mice after peroral administration of 100 mg/kg of compound; No inhibition. The note with it: route oral.
For assay [4], the system named is Mus musculus. The assay is described as follows: Antireserpine activity (RES) of mice after peroral administration of 100 mg/kg of compound; No inhibition. The note with it: route oral.
Assay [5] deals with Mus musculus. As to the kind of experiment: Antipentylene tetrazole activity was determined in mice when administered perorally. The conditions noted are these: po. Summed up:
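Groups of five male Std-ddY mice received compound orally in 0.5% tragacanth, then pentylenetetrazole 175 mg/kg ip. Blockade of the tonic extensor component scored as anticonvulsant. ED50 was the dose protecting 50% of animals (Litchfield-Wilcoxon).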

The test system of assay [6] is Mus musculus. The assay is described as follows: Antiexploratory activity (EXPL) of mice determined by an antimex activity meter, 100 mg/kg of dose was administered perorally; No inhibition. The note with it: route oral.
Assay [7] concerns Mus musculus. The assay is described as follows: Antireserpine activity (RES) of mice after peroral administration of 100 mg/kg of compound; Moderate inhibition (51-71%). The conditions noted are these: route oral.
Assay [8] relates to Mus musculus. As to the kind of experiment: Antimaximal electroshock seizure (MES) activity in mice after peroral administration of 100 mg/kg of compound; 0/5. The note with it: route oral.
In assay [9] the test system is Mus musculus. As to the kind of experiment: Antiexploratory activity (EXPL) of mice determined by an antimex activity meter, 50 mg/kg of dose was administered perorally; No inhibition. The conditions noted are these: route oral.
Assay [10] has as its system Mus musculus. The assay is described as follows: Antitremorine activity(TRM) of mice after peroral administration of 50 mg/kg of compound; No inhibition. The conditions noted are these: route oral.
Assay [11] concerns Mus musculus. The assay is described as follows: Antiexploratory activity (EXPL) of mice determined by an antimex activity meter, 50 mg/kg of dose was administered perorally; Moderate inhibition (51-71%). The conditions noted are these: route oral.
Assay [12] has as its system Mus musculus. The assay is described as follows: The homovanillic acid (HVA) levels in mouse brain at 50 mg/kg of dose. Summed up: (§1)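 Mice dosed orally in 0.5% aqueous tragacanth; brains of five mice per compound pooled. Homovanillic acid measured in brain extracts and reported as brain level.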
In assay [13] the test system is Mus musculus. As to the kind of experiment: Exploratory activity of mice determined by an antimex activity meter, 10 mg/kg of dose was administered perorally. The conditions noted are these: route oral.
Assay [14] concerns Canis familiaris. As to the kind of experiment: Inhibition of apomorphine induced emesis in dogs at 1 mg/kg of dose. The note with it: Canis lupus familiaris. Summed up:
(§2)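 Beagle dogs (10-15 kg), groups of three, given compound po in a gelatin capsule; 2 h later apomorphine hydrochloride 0.3 mg/kg sc. Vomiting counted for 1 h; mean inhibition as percent of control. ED50 is the dose giving 50% inhibition of emesis, by Litchfield-Wilcoxon.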

Assay [15] concerns Mus musculus. The assay is described as follows: (§3) 3,4 -Dihydroxy phenylacetic acid (DOPAC) levels in mouse brain at 10 mg/kg dose. Summed up:
(§4)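 Male Std-ddY mice, 20-25 g, dosed orally with compound in 0.5% aqueous tragacanth. DOPAC was measured fluorometrically after purification by column chromatography on Sephadex G-10 and QAE-Sephadex. Brains from five mice per compound were pooled for each determination.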

The test system of assay [16] is Mus musculus. The assay is described as follows: Antiexploratory activity (EXPL) of mice determined by an antimex activity meter, 10 mg/kg of dose was administered perorally; No inhibition. The note with it: route oral.
For assay [17], the system named is Mus musculus. As to the kind of experiment: (§5) 3,4 -Dihydroxy phenylacetic acid (DOPAC) levels in mouse brain at 50 mg/kg dose. Summed up:
as §4

Assay [18] deals with Mus musculus. As to the kind of experiment: The homovanillic acid (HVA) levels in mouse brain at 10 mg/kg of dose. Summed up:
as §1

For assay [19], the system named is Mus musculus. As to the kind of experiment: Exploratory activity of mice determined by an antimex activity meter, 50 mg/kg of dose was administered perorally. The note with it: Mus musculus, po. Summed up:
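Male Std-ddY mice (20-25 g), five per dose; compound in 0.5% aqueous tragacanth given orally. Two hours later each mouse placed in an Animex activity meter cage and locomotor activity counted for 3 min. Mean suppression expressed as percent inhibition of control; ED50 by Litchfield-Wilcoxon.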

The subject of assay [20] is Mus musculus. As to the kind of experiment: Antireserpine activity (RES) of mice after peroral administration of 50 mg/kg of compound; Slight inhibition (31-50%). The conditions noted are these: route oral.
The test system of assay [21] is Mus musculus. As to the kind of experiment: Antiexploratory activity (EXPL) of mice determined by an antimex activity meter, 50 mg/kg of dose was administered perorally; Slight inhibition (31-50%). The conditions noted are these: route oral.
The test system of assay [22] is Mus musculus. The assay is described as follows: Antireserpine activity (RES) of mice after peroral administration of 50 mg/kg of compound; No inhibition. The note with it: route oral.
Assay [23] relates to Mus musculus. As to the kind of experiment: Antiexploratory activity (EXPL) of mice determined by an antimex activity meter, 100 mg/kg of dose was administered perorally; Moderate inhibition (51-71%). The note with it: route oral.
The test system of assay [24] is Mus musculus. The assay is described as follows: Antitremorine activity(TRM) of mice after peroral administration of 100 mg/kg of compound; Slight inhibition (31-50%). The conditions noted are these: route oral.
Assay [25] deals with Mus musculus. As to the kind of experiment: Concentration of compound that causes ptosis in the mice when administered perorally. The conditions noted are these: po. Summed up:
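Five male Std-ddY mice per group were dosed orally in 0.5% aqueous tragacanth. At 2 h, eyelid closure was scored macroscopically (8 open to 0 fully closed). Group mean scores formed a dose-response curve. ED50 was the dose reducing the mean score to 50%.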

Assay [26] has as its system Mus musculus. The assay is described as follows: Antiexploratory activity (EXPL) of mice determined by an antimex activity meter, when administered perorally. The conditions noted are these: po. Summed up: (§6)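 Male Std-ddY mice (20-25 g), five per dose, given compound orally in 0.5% aqueous tragacanth. Two hours later each mouse was placed in the activity-meter cage and locomotor activity was counted for 3 min. Suppression is expressed as percent inhibition of control. ED50 (dose giving 50% inhibition) calculated by Litchfield-Wilcoxon.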

For assay [27], the system named is Mus musculus. The description is as §3. Summed up: (§7)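 Male Std-ddY mice (20-25 g) dosed orally with compound dissolved or suspended in 0.5% aqueous tragacanth. DOPAC measured fluorometrically after purification by column chromatography on Sephadex G-10 and QAE-Sephadex. Brains from five mice per compound pooled for the determination.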
The source holds these as a separate data set.

In assay [28] the test system is Mus musculus. The assay is described as follows: The homovanillic acid (HVA)levels in mouse brain at 50 mg/kg of dose. Summed up: (§8)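 Male Std-ddY mice (20-25 g) dosed orally with compound in 0.5% aqueous tragacanth (solution or suspension). Brain homovanillic acid (HVA) determined by a published method. Brains from five mice per compound pooled for one determination.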

Assay [29] deals with Mus musculus. The assay is described as follows: Concentration of compound that causes catalepsy in the mice when administered perorally. The conditions noted are these: po. Summed up:
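Male Std-ddY mice were dosed orally, vehicle 0.5% aqueous tragacanth. At 2 h, forepaws were placed on a rod 4.5 cm high. Failure to remove the paws within 30 s in three successive trials was scored cataleptic. ED50 was the dose giving catalepsy in 50% of mice (Litchfield-Wilcoxon).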

For assay [30], the system named is Canis familiaris. As to the kind of experiment: Inhibition of apomorphine induced emesis in dogs when administered perorally. The note with it: Canis lupus familiaris, po. Summed up: as §2
Assay [31] has as its system Mus musculus. The assay is described as §5. Summed up:
as §7
This is another data set of the same source.

The test system of assay [32] is Mus musculus. The assay is described as follows: Antiexploratory activity (EXPL) of mice determined by an antimex activity meter, 50 mg/kg of dose was administered perorally. The note with it: route oral. Summed up: as §6
Assay [33] concerns Rattus norvegicus. As to the kind of experiment: Inhibition of self stimulation response in rats when administered perorally. The note with it: po. Summed up:
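Male Wistar HLA rats (300-400 g) with chronic electrodes implanted in the lateral posterior hypothalamus; only rats lever-pressing steadily at 50-100/min were used. Compound given po in 0.5% tragacanth. Self-stimulation counted for 10 min before and 2 h after dosing. ED50 is the dose giving ≥50% rate inhibition in 50% of rats (Litchfield-Wilcoxon).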

The test system of assay [34] is Mus musculus. The assay is described as follows: Antiexploratory activity (EXPL) of mice determined by an antimex activity meter, 10 mg/kg of dose was administered perorally. The conditions noted are these: route oral. Summed up: as §6
Assay [35] concerns Mus musculus. As to the kind of experiment: The homovanillic acid (HVA)levels in mouse brain at 10 mg/kg of dose. Summed up: as §8
Assay [36] concerns Mus musculus. As to the kind of experiment: Inhibition of conditioned avoidance response in mice when administered perorally. The note with it: po. Summed up:
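One-way active avoidance in male Std-ddY mice in a dark/light two-compartment box. Mice trained to move to the lit side on a warning stimulus to escape floor shock; groups of 10 avoiding at >80% in 10 trials. Compound po in 0.5% tragacanth. ED50 is the dose halving avoidance rate (Litchfield-Wilcoxon).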

Regarding `Cc1ccc2c(c1)CC=C(c1ccccc1)C(N1CCN(C)CC1)=N2.Cl.Cl`, in assay [1], the Activity was 3. Moreover, the ED50 (commonly the midpoint of the dose-response relation) was 86.1 mg/kg in assay [2] and 50.9 mg/kg in assay [5]. Moreover, the inhibition in vivo at 100 mg/kg in assay [3], in assay [4] and in assay [6] was less than 30% in each case.

For the compound `CN1CCN(C2=Nc3ccccc3CC=C2c2cccc(Cl)c2)CC1.Cl.Cl`, testing at 100 mg/kg in assay [7] gave an inhibition in vivo of 51%. For the same compound, the Activity in assay [8] was found to be 0. In addition, the inhibition in vivo (commonly the share of the control response that was lost under treatment) at 50 mg/kg in [9] was less than 30%.

Turning to `Clc1ccc(C2=CCc3ccccc3N=C2N2CCCCC2)cc1`, the inhibition in vivo at 50 mg/kg in assay [10] and in [9] was less than 30% each time. Besides, the inhibition in vivo at 100 mg/kg in assay [4] was less than 30%. The compound also showed an Activity in assay [8] of 0.

As to `CCCN1CCN(C2=Nc3ccccc3CC=C2c2ccc(F)cc2)CC1.O=C(O)/C=C/C(=O)O`, the inhibition in vivo at 50 mg/kg in [11] turned out to be 51%; in assay [19], 61.4%. The Control was found to be 557% in [12], 166% in assay [15], 317% in [17] and 328% in assay [18]. For the same compound, the inhibition in vivo at 10 mg/kg is 18.5% in [13] and less than 30% in [16]. This compound also gave an inhibition in vivo at 1 mg/kg in [14] of 100%.

In the case of `Fc1ccc(C2=CCc3ccccc3N=C2N2CCNCC2)cc1`, the inhibition in vivo at 50 mg/kg in assay [20] and in [21] was 31% each time.

In the case of `O=C(CCCN1CCN(C2=Nc3ccccc3CC=C2c2ccc(Cl)cc2)CC1)c1ccc(F)cc1`, the inhibition in vivo at 50 mg/kg in [22] is less than 30%; in assay [21], 31%.

Take `CN1CCN(C2=Nc3ccccc3CC=C2c2ccccc2Cl)CC1.Cl.Cl`: the inhibition in vivo at 100 mg/kg in [23] was 51%; in assay [24], 31%; in assay [7] it was 51%. In assay [8], this compound had an Activity of 0.

Turning to `CN1CCN(C2=Nc3cc(Cl)ccc3Nc3ccccc32)CC1` [CLOZAPINE], the ED50 was 15.8 mg/kg in assay [25]; 8.45 mg/kg in [26]; greater than 100 mg/kg in assay [29]; 12.6 mg/kg in assay [30]; 77.1 mg/kg in assay [33]; 9.68 mg/kg in assay [36]. The Control % at 10 mg/kg in assay [27] worked out at 128%; in [35], 106%. In addition, the values for the Control % at 50 mg/kg in assay [28] and in assay [31] were 274% and 324%, respectively. For the same compound, 50 mg/kg produced 87.8% inhibition in vivo in assay [32]. The inhibition in vivo at 1 mg/kg in [14] is 27.4%. The same compound yielded an inhibition in vivo at 10 mg/kg in assay [34] of 50.6%.
